What was measured:
Type in all cases: functional
Conditions in all cases: read-out: DIZ
[1] = Antibacterial activity against Xanthomonas campestris pvs. at 10 ug/disc after 24 hrs by disc diffusion method
Method in brief: (§1)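 Disc diffusion assay. Discs were held at 4 °C for 2 h so the compounds could diffuse, then incubated at 28 °C. Inhibition zone diameters were measured in mm after 24 h. Each compound was tested in triplicate.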

Pseudomonas fluorescens = experiment: Antibacterial activity against Pseudomonas fluorescens at 10 ug/disc after 24 hrs by disc diffusion method; method in brief: as §1
Escherichia coli = experiment: Antibacterial activity against Escherichia coli at 10 ug/disc after 24 hrs by disc diffusion method; method in brief: as §1
Xanthomonas oryzae = experiment: Antibacterial activity against Xanthomonas oryzae at 10 ug/disc after 24 hrs by disc diffusion method
Bacillus subtilis = experiment: Antibacterial activity against Bacillus subtilis at 10 ug/disc after 24 hrs by disc diffusion method; method in brief: as §1

Row | SMILES | zone of inhibition at 10 µg/disc [1] | zone of inhibition at 10 µg/disc (Pseudomonas fluorescens) | zone of inhibition at 10 µg/disc (Escherichia coli) | zone of inhibition at 10 µg/disc (Xanthomonas oryzae) | zone of inhibition at 10 µg/disc (Bacillus subtilis)
1 | COC(=O)[C@H](CCCCNC(=O)Nc1cccc(F)c1)NC(=O)CCCc1nc2ccccc2c(=O)[nH]1 | 36 mm | 34 mm | 35 mm | 35 mm | 36 mm
2 | O=C(CCCc1nc2ccccc2c(=O)[nH]1)N[C@@H](CCCCNC(=S)Nc1cccc(F)c1)C(=O)O | 33 mm | 32 mm | 32 mm | 34 mm | 34 mm
3 | COC(=O)[C@H](CCCCNS(C)(=O)=O)NC(=O)CCc1nc2ccccc2c(=O)[nH]1 | 8 mm | 9 mm | 6 mm | 11 mm | 8 mm
4 | Cc1ccccc1NC(=S)NCCCC[C@H](NC(=O)CCc1nc2ccccc2c(=O)[nH]1)C(=O)O | 28 mm | 25 mm | 23 mm | 28 mm | 23 mm
5 | CC(C)(C)OC(=O)NCCCC[C@H](NC(=O)CCc1nc2ccccc2c(=O)[nH]1)C(=O)O | 13 mm | 14 mm | 11 mm | 14 mm | 10 mm
6 | O=C(CCc1nc2ccccc2c(=O)[nH]1)N[C@@H](CCCCNC(=O)Nc1cccc(F)c1)C(=O)O | 33 mm | 34 mm | 35 mm | 34 mm | 35 mm
7 | COC(=O)[C@H](CCCCNC(=S)Nc1ccc(F)cc1C)NC(=O)CCCc1nc2ccccc2c(=O)[nH]1 | 30 mm | 33 mm | 33 mm | 32 mm | 32 mm
8 | COC(=O)[C@H](CCCCNC(=O)Nc1ccc(Cl)cc1)NC(=O)CCc1nc2ccccc2c(=O)[nH]1 | 28 mm | 29 mm | 28 mm | 29 mm | 24 mm
9 | Cc1cc(F)ccc1NC(=S)NCCCC[C@H](NC(=O)CCCc1nc2ccccc2c(=O)[nH]1)C(=O)O | 32 mm | 34 mm | 34 mm | 33 mm | 33 mm
10 | CN[C@@H]1[C@H](O[C@H]2[C@H](O[C@H]3[C@H](O)[C@@H](O)[C@H](N=C(N)N)[C@@H](O)[C@@H]3N=C(N)N)O[C@@H](C)[C@]2(O)C=O)O[C@@H](CO)[C@H](O)[C@H]1O [STREPTOMYCIN] |  | 23 mm | 21 mm |  | 17 mm
11 | COC(=O)[C@H](CCCCNC(=O)Nc1ccc(OC)cc1)NC(=O)CCc1nc2ccccc2c(=O)[nH]1 | 26 mm | 25 mm | 23 mm | 28 mm | 22 mm
12 | COC(=O)[C@H](CCCCNS(C)(=O)=O)NC(=O)CCCc1nc2ccccc2c(=O)[nH]1 | 12 mm | 11 mm | 9 mm | 11 mm | 11 mm
13 | NCCCC[C@H](NC(=O)CCc1nc2ccccc2c(=O)[nH]1)C(=O)O | 10 mm | 10 mm | 9 mm | 9 mm | 8 mm
14 | O=C(CCCc1nc2ccccc2c(=O)[nH]1)N[C@@H](CCCCNC(=O)Nc1cccc(F)c1)C(=O)O | 34 mm | 35 mm | 36 mm | 36 mm | 35 mm
15 | COC(=O)[C@H](CCCCNC(=S)Nc1ccccc1C)NC(=O)CCc1nc2ccccc2c(=O)[nH]1 | 27 mm | 24 mm | 22 mm | 26 mm | 23 mm
16 | COC(=O)[C@H](CCCCNC(=S)Nc1ccccc1C)NC(=O)CCCc1nc2ccccc2c(=O)[nH]1 | 25 mm | 23 mm | 23 mm | 24 mm | 22 mm
17 | O=C(CCc1nc2ccccc2c(=O)[nH]1)N[C@@H](CCCCNC(=O)Nc1ccc(Cl)cc1)C(=O)O | 30 mm | 32 mm | 30 mm | 30 mm | 28 mm
18 | CN(C)[C@@H]1C(O)=C(C(N)=O)C(=O)[C@@]2(O)C(O)=C3C(=O)c4c(O)cccc4[C@@](C)(O)[C@H]3C[C@@H]12 [TETRACYCLINE] | 19 mm |  |  | 18 mm | 

Row | SMILES | zone of inhibition at 10 µg/disc [1] | zone of inhibition at 10 µg/disc (Pseudomonas fluorescens) | zone of inhibition at 10 µg/disc (Escherichia coli) | zone of inhibition at 10 µg/disc (Xanthomonas oryzae) | zone of inhibition at 10 µg/disc (Bacillus subtilis)
19 | NCCCC[C@H](NC(=O)CCCc1nc2ccccc2c(=O)[nH]1)C(=O)O | 13 mm | 12 mm | 10 mm | 12 mm | 14 mm
20 | CC(=O)NCCCC[C@H](NC(=O)CCCc1nc2ccccc2c(=O)[nH]1)C(=O)O | 14 mm | 10 mm | 11 mm | 12 mm | 10 mm
21 | COC(=O)[C@H](CCCCNC(=S)Nc1ccc(F)cc1C)NC(=O)CCc1nc2ccccc2c(=O)[nH]1 | 33 mm | 34 mm | 32 mm | 34 mm | 33 mm
22 | COC(=O)[C@H](CCCCNC(C)=O)NC(=O)CCc1nc2ccccc2c(=O)[nH]1 | 11 mm | 12 mm | 10 mm | 12 mm | 9 mm
23 | O=C(CCCc1nc2ccccc2c(=O)[nH]1)N[C@@H](CCCCNC(=O)Nc1ccc(Cl)cc1)C(=O)O | 28 mm | 30 mm | 28 mm | 29 mm | 29 mm
24 | COC(=O)[C@H](CCCCNC(=O)OC(C)(C)C)NC(=O)CCc1nc2ccccc2c(=O)[nH]1 | 12 mm | 11 mm | 9 mm | 12 mm | 8 mm
25 | CC(=O)NCCCC[C@H](NC(=O)CCc1nc2ccccc2c(=O)[nH]1)C(=O)O | 12 mm | 13 mm | 10 mm | 14 mm | 11 mm
26 | COC(=O)[C@H](CCCCNC(=S)Nc1cccc(F)c1)NC(=O)CCCc1nc2ccccc2c(=O)[nH]1 | 34 mm | 33 mm | 35 mm | 36 mm | 34 mm
27 | CS(=O)(=O)NCCCC[C@H](NC(=O)CCCc1nc2ccccc2c(=O)[nH]1)C(=O)O | 11 mm | 12 mm | 11 mm | 10 mm | 12 mm
28 | CC(C)(C)OC(=O)NCCCC[C@H](NC(=O)CCCc1nc2ccccc2c(=O)[nH]1)C(=O)O | 12 mm | 11 mm | 10 mm | 11 mm | 9 mm
29 | CS(=O)(=O)NCCCC[C@H](NC(=O)CCc1nc2ccccc2c(=O)[nH]1)C(=O)O | 10 mm | 12 mm | 9 mm | 10 mm | 9 mm
30 | COc1ccc(NC(=O)NCCCC[C@H](NC(=O)CCc2nc3ccccc3c(=O)[nH]2)C(=O)O)cc1 | 28 mm | 27 mm | 25 mm | 28 mm | 24 mm
31 | O=C(CCc1nc2ccccc2c(=O)[nH]1)N[C@@H](CCCCNC(=S)Nc1cccc(F)c1)C(=O)O | 36 mm | 34 mm | 38 mm | 36 mm | 36 mm
32 | COC(=O)[C@H](CCCCNC(=O)OC(C)(C)C)NC(=O)CCCc1nc2ccccc2c(=O)[nH]1 | 7 mm | 8 mm | 8 mm | 9 mm | 6 mm
33 | COC(=O)[C@H](CCCCNC(=O)Nc1ccc(Cl)cc1)NC(=O)CCCc1nc2ccccc2c(=O)[nH]1 | 28 mm | 29 mm | 26 mm | 30 mm | 25 mm
34 | COC(=O)[C@H](CCCCN)NC(=O)CCCc1nc2ccccc2c(=O)[nH]1 | 12 mm | 10 mm | 9 mm | 12 mm | 10 mm
35 | COC(=O)[C@H](CCCCNC(=O)Nc1cccc(F)c1)NC(=O)CCc1nc2ccccc2c(=O)[nH]1 | 37 mm | 36 mm | 36 mm | 36 mm | 35 mm
36 | Cc1ccccc1NC(=S)NCCCC[C@H](NC(=O)CCCc1nc2ccccc2c(=O)[nH]1)C(=O)O | 26 mm | 25 mm | 24 mm | 25 mm | 23 mm
